Measured values reported in ChEMBL document CHEMBL5058577, “EUbOPEN Chemogenomics Library 2 (Multiplex)” (2022).

System: Fibroblast
Assay: Multiplex assay against human fibroblast
Format: toxicity, cell-based
In short: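 At seeding, live cells were stained with Hoechst33342, BioTracker Green Microtubule Cytoskeleton Dye, MitoTracker Red and Annexin V Alexa Fluor 680. After compound addition they were imaged on a CQ1 microscope at 37°C and 5% CO2, and CellPathfinder machine-learning gating sorted them into Hoechst high-intensity objects or normal cells, with normal cells further split into healthy, pyknosed or fragmented nuclei and pyknosed cells into mitotic or apoptotic. Tubulin, mitochondrial-mass and membrane-permeability phenotypes are given as per cents of cells with healthy nuclei.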

[1] = 12 h, 1 µM, compound concentration 1 uM, replicate 1
[2] = 12 h, 1 µM, compound concentration 1 uM, replicate 2
[3] = 12 h, 10 µM, compound concentration 10 uM, replicate 1
[4] = 12 h, 10 µM, compound concentration 10 uM, replicate 2
[5] = 24 h, 1 µM, compound concentration 1 uM, replicate 1
[6] = 24 h, 1 µM, compound concentration 1 uM, replicate 2
[7] = 24 h, 10 µM, compound concentration 10 uM, replicate 1
[8] = 24 h, 10 µM, compound concentration 10 uM, replicate 2
[9] = 48 h, 1 µM, compound concentration 1 uM, replicate 1
[10] = 48 h, 1 µM, compound concentration 1 uM, replicate 2
[11] = 48 h, 10 µM, compound concentration 10 uM, replicate 1
[12] = 48 h, 10 µM, compound concentration 10 uM, replicate 2

CCCCCCNC(=O)Nc1ccc(S(=O)(=O)Nc2ccc(CCNC[C@H](O)COc3ccc(O)cc3)cc2)cc1 [L-755507]
Population Apoptotic (%) [1]: 40% | Population Fragmented Nuclei (%) [1]: 27% | Population Healthy Nuclei (%) [1]: 59% | Population Hoechst High Intensity Objects (%) [1]: 1% | Population Membrane Permeable-Phenotype (%) [1]: 3% | Population Mitochondria Different-Phenotype (%) [1]: 6% | Population Mitotic Cells (%) [1]: 60% | Population Normal (%) [1]: 98% | Population Pyknosed Nuclei (%) [1]: 12% | Population Tubulin-Different-Phenotype (%) [1]: 34% | Total Cell Count [1]: 198 | Population Apoptotic (%) [2]: 46% | Population Fragmented Nuclei (%) [2]: 21% | Population Hoechst High Intensity Objects (%) [2]: 3% | Population Mitochondria Different-Phenotype (%) [2]: 3% | Population Mitotic Cells (%) [2]: 53% | Population Normal (%) [2]: 96% | Population Pyknosed Nuclei (%) [2]: 19% | Population Tubulin-Different-Phenotype (%) [2]: 36% | Total Cell Count [2]: 160 | Population Apoptotic (%) [3]: 45% | Population Fragmented Nuclei (%) [3]: 17% | Population Healthy Nuclei (%) [3]: 72% | Population Hoechst High Intensity Objects (%) [3]: 5% | Population Membrane Permeable-Phenotype (%) [3]: 0% | Population Mitochondria Different-Phenotype (%) [3]: 10% | Population Mitotic Cells (%) [3]: 54% | Population Normal (%) [3]: 94% | Population Pyknosed Nuclei (%) [3]: 10% | Population Tubulin-Different-Phenotype (%) [3]: 47% | Total Cell Count [3]: 218 | Population Apoptotic (%) [4]: 42% | Population Fragmented Nuclei (%) [4]: 34% | Population Healthy Nuclei (%) [4]: 48% | Population Membrane Permeable-Phenotype (%) [4]: 1% | Population Mitochondria Different-Phenotype (%) [4]: 19% | Population Mitotic Cells (%) [4]: 57% | Population Pyknosed Nuclei (%) [4]: 17% | Population Tubulin-Different-Phenotype (%) [4]: 64% | Total Cell Count [4]: 172 | Population Apoptotic (%) [5]: 31% | Population Fragmented Nuclei (%) [5]: 26% | Population Healthy Nuclei (%) [5]: 63% | Population Hoechst High Intensity Objects (%) [5]: 1% | Population Membrane Permeable-Phenotype (%) [5]: 0% | Population Mitochondria Different-Phenotype (%) [5]: 3% | Population Mitotic Cells (%) [5]: 68% | Population Normal (%) [5]: 98% | Population Pyknosed Nuclei (%) [5]: 9% | Population Tubulin-Different-Phenotype (%) [5]: 27% | Total Cell Count [5]: 196 | Population Apoptotic (%) [6]: 39% | Population Healthy Nuclei (%) [6]: 59% | Population Hoechst High Intensity Objects (%) [6]: 2% | Population Membrane Permeable-Phenotype (%) [6]: 3% | Population Mitochondria Different-Phenotype (%) [6]: 12% | Population Mitotic Cells (%) [6]: 60% | Population Normal (%) [6]: 97% | Population Pyknosed Nuclei (%) [6]: 13% | Population Tubulin-Different-Phenotype (%) [6]: 44% | Total Cell Count [6]: 176 | Population Apoptotic (%) [7]: 72% | Population Fragmented Nuclei (%) [7]: 21% | Population Healthy Nuclei (%) [7]: 70% | Population Hoechst High Intensity Objects (%) [7]: 8% | Population Membrane Permeable-Phenotype (%) [7]: 0% | Population Mitochondria Different-Phenotype (%) [7]: 8% | Population Mitotic Cells (%) [7]: 27% | Population Normal (%) [7]: 91% | Population Pyknosed Nuclei (%) [7]: 8% | Population Tubulin-Different-Phenotype (%) [7]: 38% | Total Cell Count [7]: 232 | Population Apoptotic (%) [8]: 50% | Population Fragmented Nuclei (%) [8]: 38% | Population Healthy Nuclei (%) [8]: 51% | Population Hoechst High Intensity Objects (%) [8]: 4% | Population Membrane Permeable-Phenotype (%) [8]: 3% | Population Mitochondria Different-Phenotype (%) [8]: 19% | Population Mitotic Cells (%) [8]: 50% | Population Normal (%) [8]: 95% | Population Pyknosed Nuclei (%) [8]: 9% | Population Tubulin-Different-Phenotype (%) [8]: 65% | Total Cell Count [8]: 168 | Population Apoptotic (%) [9]: 62% | Population Fragmented Nuclei (%) [9]: 28% | Population Healthy Nuclei (%) [9]: 63% | Population Hoechst High Intensity Objects (%) [9]: 3% | Population Membrane Permeable-Phenotype (%) [9]: 0% | Population Mitochondria Different-Phenotype (%) [9]: 4% | Population Mitotic Cells (%) [9]: 37% | Population Normal (%) [9]: 96% | Population Pyknosed Nuclei (%) [9]: 8% | Population Tubulin-Different-Phenotype (%) [9]: 31% | Total Cell Count [9]: 201 | Population Apoptotic (%) [10]: 53% | Population Fragmented Nuclei (%) [10]: 33% | Population Healthy Nuclei (%) [10]: 58% | Population Hoechst High Intensity Objects (%) [10]: 4% | Population Membrane Permeable-Phenotype (%) [10]: 1% | Population Mitochondria Different-Phenotype (%) [10]: 6% | Population Mitotic Cells (%) [10]: 46% | Population Normal (%) [10]: 95% | Population Tubulin-Different-Phenotype (%) [10]: 33% | Total Cell Count [10]: 170 | Population Apoptotic (%) [11]: 79% | Population Fragmented Nuclei (%) [11]: 19% | Population Healthy Nuclei (%) [11]: 69% | Population Hoechst High Intensity Objects (%) [11]: 6% | Population Membrane Permeable-Phenotype (%) [11]: 1% | Population Mitochondria Different-Phenotype (%) [11]: 8% | Population Mitotic Cells (%) [11]: 20% | Population Normal (%) [11]: 93% | Population Pyknosed Nuclei (%) [11]: 10% | Population Tubulin-Different-Phenotype (%) [11]: 49% | Total Cell Count [11]: 240 | Population Apoptotic (%) [12]: 71% | Population Fragmented Nuclei (%) [12]: 42% | Population Healthy Nuclei (%) [12]: 53% | Population Hoechst High Intensity Objects (%) [12]: 3% | Population Membrane Permeable-Phenotype (%) [12]: 5% | Population Mitochondria Different-Phenotype (%) [12]: 11% | Population Mitotic Cells (%) [12]: 28% | Population Normal (%) [12]: 96% | Population Pyknosed Nuclei (%) [12]: 3% | Population Tubulin-Different-Phenotype (%) [12]: 55% | Total Cell Count [12]: 184
